# Assay results published in ChEMBL document CHEMBL4330056, “Synthesis and Cytotoxic and Antiviral Profiling of Pyrrolo- and Furo-Fused 7-Deazapurine Ribonucleosides” (J Med Chem, 2018).
# Calls of active or inactive are those of the source. The rule behind the calls is not given here.
# Tests used:
# Adenosine kinase [1] = molecular target: T1, Adenosine kinase (Homo sapiens, UniProt P55263); assay: Substrate activity at recombinant human ADK assessed as compound phosphorylation at 50 uM after 20 mins in presence of [3H]-adenosine by UPLC; assay type: ADME
# T1 sequence (P55263 whole entry): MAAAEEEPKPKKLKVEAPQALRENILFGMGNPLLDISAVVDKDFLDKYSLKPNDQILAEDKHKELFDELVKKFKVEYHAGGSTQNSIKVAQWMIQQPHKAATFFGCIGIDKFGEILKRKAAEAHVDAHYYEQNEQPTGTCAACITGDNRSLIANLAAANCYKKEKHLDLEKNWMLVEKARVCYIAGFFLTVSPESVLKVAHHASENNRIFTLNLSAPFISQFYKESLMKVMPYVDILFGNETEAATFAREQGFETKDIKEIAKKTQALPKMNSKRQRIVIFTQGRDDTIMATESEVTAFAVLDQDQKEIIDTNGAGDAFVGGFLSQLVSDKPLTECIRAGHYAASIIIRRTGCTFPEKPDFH
# [2] = Cytotoxicity against human Hep2 cells assessed as reduction in cell viability after 3 days by CellTiter-Glo assay; assay type: cell-based; conditions: HEp-2 cells
# [3] = Chemical stability of the compound assessed as compound remaining after 60 mins relative to control; assay type: physicochemical; conditions: read-out: Stability
# CCRF-CEM [4] = assay: Induction of cell cycle arrest in human CCRF-CEM cells assessed as accumulation at S phase at 5 times IC50 concentration after 24 hrs by propidium iodide-staining based flow cytometry (reference value: 41.08%); assay type: functional
# CCRF-CEM [5] = assay: Induction of cell cycle arrest in human CCRF-CEM cells assessed as accumulation at subG1 phase at IC50 concentration after 24 hrs by propidium iodide-staining based flow cytometry (reference value: 3.45%); assay type: functional
# CCRF-CEM [6] = assay: Inhibition of mitosis in human CCRF-CEM cells assessed Ser10 H3 phosphorylation positive cells at 5 times IC50 concentration after 24 hrs by flow cytometry relative to total cell population (reference value: 1.36%); assay type: functional; parameters: scale not given: the % may be the effect or the level left
# [7] = Stability in human plasma assessed as compound remaining at 3.3 umol/L after 30 mins by RF-MS analysis relative to control; assay type: ADME, cell-free; conditions: read-out: Stability
# [8] = Antiproliferative activity against human K562-TAX cells after 3 days by MTS assay; assay type: functional, cell-based; conditions: 72 h
# CCRF-CEM [9] = assay: Inhibition of mitosis in human CCRF-CEM cells assessed Ser10 H3 phosphorylation positive cells at IC50 concentration after 24 hrs by flow cytometry relative to total cell population (reference value: 1.36%); assay type: functional; parameters: scale not given: the % may be the effect or the level left
# CCRF-CEM [10] = assay: Inhibition of RNA synthesis in human CCRF-CEM cells assessed as RNA synthesis level at 5 times IC50 concentration after 24 hrs by BrU incorporation assay (reference value: 49.89%); assay type: functional; parameters: scale not given: the % may be the effect or the level left
# HeLa S3 = assay: Antiproliferative activity against human HeLaS3 cells after 72 hrs by XTT assay; assay type: functional, cell-based; conditions: HeLa S3, 72 h
# Adenosine kinase [11] = molecular target: T1, Adenosine kinase; assay: Inhibition of recombinant human ADK using [3H]-adenosine as substrate after 20 mins by TLC scanner-based analysis relative to control
# In short: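 ADK inhibition: 50 μM adenosine substrate with 10 μM test compound and 97 ng enzyme, 20 min at 37 °C.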
# Coxsackievirus B3 = assay: Antiviral activity against Human coxsackie B3 Nancy infected in human HeLa cells assessed as inhibited virus-induced cytopathic effect incubated for 2 days by XTT assay; assay type: functional, organism-based
# CCRF-CEM [12] = assay: Induction of cell cycle arrest in human CCRF-CEM cells assessed as accumulation at subG1 phase at 5 times IC50 concentration after 24 hrs by propidium iodide-staining based flow cytometry (reference value: 3.45%); assay type: functional
# [13] = Stability in human plasma assessed as compound remaining at 3.3 umol/L after 120 mins by RF-MS analysis relative to control; assay type: ADME, cell-free; conditions: read-out: Stability
# CCRF-CEM [14] = assay: Inhibition of DNA synthesis in human CCRF-CEM cells assessed as DNA synthesis level at IC50 concentration after 24 hrs by BrdU incorporation assay (reference value: 43.39%); assay type: functional; parameters: scale not given: the % may be the effect or the level left
# [15] = Stability in human plasma assessed as compound remaining at 3.3 umol/L after 15 mins by RF-MS analysis relative to control; assay type: ADME, cell-free; conditions: read-out: Stability
# [16] = Metabolic stability in human liver microsomes assessed as compound remaining at 5 umol/L after 60 mins relative to control; assay type: ADME, Microsome; conditions: read-out: Stability
# In short: (§1)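 Human microsomal fraction; percent compound remaining over time.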
# CCRF-CEM [17] = assay: Induction of cell cycle arrest in human CCRF-CEM cells assessed as accumulation at G2/M phase at 5 times IC50 concentration after 24 hrs by propidium iodide-staining based flow cytometry (reference value: 19.22%); assay type: functional
# dengue virus type 2 = assay: Antiviral activity against Dengue virus 2 Thailand/16681/84 infected in African green monkey Vero cells assessed as inhibition of virus replication incubated for 3 days by fluorescence microscopy; assay type: functional, organism-based
# CCRF-CEM [18] = assay: Induction of cell cycle arrest in human CCRF-CEM cells assessed as accumulation at S phase at IC50 concentration after 24 hrs by propidium iodide-staining based flow cytometry (reference value: 41.08%); assay type: functional
# CCRF-CEM [19] = assay: Induction of cell cycle arrest in human CCRF-CEM cells assessed as accumulation at G0/G1 phase at 5 times IC50 concentration after 24 hrs by propidium iodide-staining based flow cytometry (reference value: 39.70%); assay type: functional
# [20] = Metabolic stability in human liver microsomes assessed as compound remaining at 5 umol/L after 30 mins relative to control; assay type: ADME, Microsome; conditions: read-out: Stability; in short: as §1
# U2OS = assay: Antiproliferative activity against human U2OS cells after 3 days by MTS assay; assay type: functional, cell-based; conditions: 72 h
# [21] = Metabolic stability in human liver microsomes assessed as compound remaining at 5 umol/L after 15 mins relative to control; assay type: ADME, Microsome; conditions: read-out: Stability; in short: as §1
# Human orthopneumovirus = assay: Antiviral activity against Human respiratory syncytial virus A2 infected in Hep2 cells assessed as reduction in virus-induced cytopathic effect incubated for 4 days by CellTiter-Glo viability reagent based assay; assay type: functional, organism-based
# BJ = assay: Antiproliferative activity against human BJ cells after 3 days by MTS assay; conditions: 72 h
# Human alphaherpesvirus 1 = assay: Antiviral activity against human herpesvirus 1 HF infected in African green monkey Vero cells assessed as inhibited virus-induced cytopathic effect incubated for 3 days by XTT assay; assay type: functional, organism-based
# MRC5 = assay: Antiproliferative activity against human MRC5 cells after 3 days by MTS assay; conditions: MRC5, 72 h
# K562 = assay: Antiproliferative activity against human K562 cells after 3 days by MTS assay; assay type: functional, cell-based; conditions: K562, 72 h
# A549 = assay: Antiproliferative activity against human A549 cells after 3 days by MTS assay; assay type: functional, cell-based; conditions: A549, 72 h
# [22] = Stability in human plasma assessed as compound remaining at 3.3 umol/L after 60 mins by RF-MS analysis relative to control; assay type: ADME, cell-free; conditions: read-out: Stability
# CCRF-CEM [23] = assay: Inhibition of RNA synthesis in human CCRF-CEM cells assessed as RNA synthesis level at IC50 concentration after 24 hrs by BrU incorporation assay (reference value: 49.89%); assay type: functional; parameters: scale not given: the % may be the effect or the level left
# Hepatitis C virus [24] = assay: Antiviral activity against Hepatitis C virus genotype 1b infected in human Huh-luc replicon cells after 3 days by luciferase assay; assay type: functional, organism-based, Hepacivirus hominis; conditions: subtype 1b, 72 h
# CCRF-CEM [25] = assay: Induction of cell cycle arrest in human CCRF-CEM cells assessed as accumulation at G0/G1 phase at IC50 concentration after 24 hrs by propidium iodide-staining based flow cytometry (reference value: 39.70%); assay type: functional
# Hepatitis C virus [26] = assay: Antiviral activity against Hepatitis C virus genotype 2a infected in human Huh-luc replicon cells after 3 days by luciferase assay; assay type: functional, organism-based, Hepacivirus hominis; conditions: subtype 2a, 72 h
# [27] = Effective permeability of the compound at 20 umol/L by PAMPA; assay type: ADME; conditions: 20 µM
# [28] = Protein binding in human plasma; assay type: ADME, cell-free; conditions: read-out: PPB (converted)
# HepG2 = assay: Antiproliferative activity against human HepG2 cells after 72 hrs by XTT assay; assay type: functional, cell-based; conditions: HepG2, 72 h
# [29] = Chemical stability of the compound assessed as compound remaining after 30 mins relative to control; assay type: physicochemical; conditions: read-out: Stability
# HL-60 = assay: Antiproliferative activity against human HL60 cells after 72 hrs by XTT assay; assay type: functional, cell-based; conditions: HL-60, 72 h
smiles,measurement,setting,value
Cc1ncnc2c1c1c(ccn1C)n2[C@@H]1O[C@H](CO)[C@@H](O)[C@H]1O,Activity,Adenosine kinase [1],42%
same,CC50 at 72 h,[2],> 44400 nM
same,remaining at 1 h,[3],93%
same,Activity,CCRF-CEM [4],52.19%
same,Activity,CCRF-CEM [5],5.1%
same,Activity,CCRF-CEM [6],0.9%
same,"remaining at 0.5 h, 3.3 µM",[7],83%
same,IC50,[8],> 50000 nM
same,Activity,CCRF-CEM [9],1.06%
same,Activity,CCRF-CEM [10],35.91%
same,IC50,HeLa S3,1190 nM
same,IC50,Adenosine kinase [11],> 10000 nM
same,Activity,Coxsackievirus B3,inactive
same,Activity,CCRF-CEM [12],10.99%
same,"remaining at 2 h, 3.3 µM",[13],79%
same,Activity,CCRF-CEM [14],48.49%
same,"remaining at 0.25 h, 3.3 µM",[15],98%
same,"remaining at 1 h, 5 µM",[16],97%
same,Activity,CCRF-CEM [17],13.14%
same,Activity,dengue virus type 2,inactive
same,Activity,CCRF-CEM [18],51.03%
same,Activity,CCRF-CEM [19],34.66%
same,"remaining at 0.5 h, 5 µM",[20],98%
same,IC50,U2OS,610 nM
same,"remaining at 0.25 h, 5 µM",[21],99%
same,Activity,Human orthopneumovirus,inactive
same,IC50,BJ,3910 nM
same,Activity,Human alphaherpesvirus 1,inactive
same,IC50,MRC5,50000 nM
same,IC50,K562,400 nM
same,IC50,A549,2080 nM
same,"remaining at 1 h, 3.3 µM",[22],81%
same,Activity,CCRF-CEM [23],53.62%
same,EC50,Hepatitis C virus [24],190 nM
same,Activity,CCRF-CEM [25],31.75%
same,EC50,Hepatitis C virus [26],120 nM
same,log(permeability),[27],-6.87
same,fraction unbound,[28],0.71
same,IC50,HepG2,1130 nM
same,remaining at 0.5 h,[29],97%
same,IC50,HL-60,1510 nM
CSc1ncnc2c1c1occc1n2[C@@H]1O[C@H](CO)[C@@H](O)[C@H]1O,Activity,Adenosine kinase [1],56%
same,CC50 at 72 h,[2],> 44400 nM
same,remaining at 1 h,[3],99%
same,Activity,CCRF-CEM [4],53.55%
same,Activity,CCRF-CEM [5],6.52%
same,Activity,CCRF-CEM [6],0.9%
same,"remaining at 0.5 h, 3.3 µM",[7],99%
same,IC50,[8],2700 nM
same,Activity,CCRF-CEM [9],1.26%
same,Activity,CCRF-CEM [10],6.55%
same,IC50,HeLa S3,2960 nM
same,IC50,Adenosine kinase [11],> 10000 nM
same,Activity,Coxsackievirus B3,inactive
same,Activity,CCRF-CEM [12],14.06%
same,"remaining at 2 h, 3.3 µM",[13],96%
same,Activity,CCRF-CEM [14],39.68%
same,"remaining at 0.25 h, 3.3 µM",[15],99%
same,"remaining at 1 h, 5 µM",[16],98%
same,Activity,CCRF-CEM [17],13.3%
same,Activity,dengue virus type 2,inactive
same,Activity,CCRF-CEM [18],38.26%
same,Activity,CCRF-CEM [19],33.16%
same,"remaining at 0.5 h, 5 µM",[20],99%
same,IC50,U2OS,340 nM
same,"remaining at 0.25 h, 5 µM",[21],100%
same,Activity,Human orthopneumovirus,inactive
same,IC50,BJ,490 nM
same,Activity,Human alphaherpesvirus 1,inactive
same,IC50,MRC5,9370 nM
same,IC50,K562,270 nM
same,IC50,A549,4860 nM
same,"remaining at 1 h, 3.3 µM",[22],98%
same,Activity,CCRF-CEM [23],0.39%
same,EC50,Hepatitis C virus [24],280 nM
same,Activity,CCRF-CEM [25],44.43%
same,EC50,Hepatitis C virus [26],240 nM
same,log(permeability),[27],-5.99
same,fraction unbound,[28],0.16
same,IC50,HepG2,2010 nM
same,remaining at 0.5 h,[29],99%
same,IC50,HL-60,290 nM
Cc1ncnc2c1c1occc1n2[C@@H]1O[C@H](CO)[C@@H](O)[C@H]1O,Activity,Adenosine kinase [1],48%
same,CC50 at 72 h,[2],> 44400 nM
same,remaining at 1 h,[3],99%
same,Activity,CCRF-CEM [4],59.66%
same,Activity,CCRF-CEM [5],7.62%
same,Activity,CCRF-CEM [6],0.99%
same,"remaining at 0.5 h, 3.3 µM",[7],99%
same,IC50,[8],6930 nM
same,Activity,CCRF-CEM [9],1.09%
same,Activity,CCRF-CEM [10],0.61%
same,IC50,HeLa S3,2210 nM
same,IC50,Adenosine kinase [11],> 10000 nM
same,Activity,Coxsackievirus B3,inactive
same,Activity,CCRF-CEM [12],20.53%
same,"remaining at 2 h, 3.3 µM",[13],96%
same,Activity,CCRF-CEM [14],38.11%
same,"remaining at 0.25 h, 3.3 µM",[15],99%
same,"remaining at 1 h, 5 µM",[16],98%
same,Activity,CCRF-CEM [17],13.52%
same,Activity,dengue virus type 2,inactive
same,Activity,CCRF-CEM [18],39.31%
same,Activity,CCRF-CEM [19],36.83%
same,"remaining at 0.5 h, 5 µM",[20],99%
same,IC50,U2OS,570 nM
same,"remaining at 0.25 h, 5 µM",[21],100%
same,Activity,Human orthopneumovirus,inactive
same,IC50,BJ,7730 nM
same,Activity,Human alphaherpesvirus 1,inactive
same,IC50,MRC5,> 50000 nM
same,IC50,K562,410 nM
same,IC50,A549,3190 nM
same,"remaining at 1 h, 3.3 µM",[22],98%
same,Activity,CCRF-CEM [23],21.63%
same,EC50,Hepatitis C virus [24],280 nM
same,Activity,CCRF-CEM [25],44.57%
same,EC50,Hepatitis C virus [26],240 nM
same,log(permeability),[27],-6.88
same,fraction unbound,[28],0.41
same,IC50,HepG2,2120 nM
same,remaining at 0.5 h,[29],99%
same,IC50,HL-60,1200 nM
